Laboratory results as given in article PMC5503476 (Bioorganic & medicinal chemistry letters, 2017).
Values after ≈ are worked out from the molar mass of the structure shown.

Key:
[1] = Aqueous solubility by HPLC-UV; type: physicochemical
wild-type HIV-1 (NL4-3) = test: Anti-HIV activity against wild-type HIV-1; type: cell-based; details: Human immunodeficiency virus 1, NL43, TZM-bl, read-out: EC50 NL4-3
Method in brief: (§1)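 Wild-type HIV-1 NL4-3 and the E138K+M184I resistant strain were tested in parallel in TZM-bl cells, with a reference NNRTI alongside. EC50 was read from luciferase reporter gene expression. New analogues were tested up to 100 ng/mL, with at least three experiments (n = 3). Fold change is the resistant-strain EC50 divided by the wild-type EC50.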

NL4-3 variant E138K = type: cell-based, HIV-1
[2] = tested on: NL4-3 variant E138K+M184I; type: cell-based, HIV-1
Method in brief: as §1

Cytotoxicity = type: cell-based; details: human, TZM-bl cells
[3] = Human plasma stability assay; type: in vitro ADME
[4] = 0.01 M HCl, pH 2, aqueous with cosolvent or surfactant or cyclodextrin
[5] = EC50(resistant viral strain)/EC50(wild-type viral strain)

| half-life at 10 μg/mL [3] | Compound | solubility kinetic at 4 h [1, 4] | EC50 (wild-type HIV-1 (NL4-3)) | Resistance fold change (FC) E138K (NL4-3 variant E138K; [5]) | EC50 (NL4-3 variant E138K; Human immunodeficiency virus 1, NL43, TZM-bl, read-out: EC50 E138K) | Resistance fold change (FC) E138K+M184I [2, 5] | EC50 ([2]; Human immunodeficiency virus 1, NL43, TZM-bl, read-out: EC50 E138K+M184I) | CC50 (Cytotoxicity) | solubility kinetic at 4 h ([1]; phosphate buffer, pH 7.4, aqueous with cosolvent or surfactant or cyclodextrin) |
| --- | --- | --- | --- | --- | --- | --- | --- | --- | --- |
|  | Cc1cc(/C=C/C#N)cc(C)c1Nc1ccnc(Nc2ccc(C#N)cc2)n1 [compound 2, rilpivirine, reference compound] | 86.8 µg/mL (≈ 237 µM) |  |  |  |  |  |  |  |
|  | Cc1cc(/C=C/C#N)cc(C)c1Oc1cc(Nc2ccc(C#N)cc2)c(N)cc1C(N)=O [compound 3] | 2.09 µg/mL (≈ 4.94 µM) | 1.82 ± 0.57 nM | 1.9 | 3.55 ± 0.64 nM | 1.9 | 3.55 ± 1.02 nM | > 23600 nM | 0.63 µg/mL (≈ 1.49 µM) |
| 80 h | CC(C)NCC(O)COc1cccc2ccccc12 (stereo not shown) [propranolol] |  |  |  |  |  |  |  |  |
